# Published values pooled from the literature.
# Target: Mitogen-activated protein kinase kinase kinase 4 (MAP3K4, Homo sapiens, UniProt Q9Y6R4)
Structure (SMILES),assay,setting,measurement,value
C1=C/COCc2cc(ccc2OCCN2CCCC2)Nc2nccc(n2)-c2cccc(c2)COC/1,binding,0.1 µM,remaining binding,100%
N#Cc1ccc(NC(=O)Nc2ccccc2)cc1,"cell-free assay, competition with immobilised ligand",25 µM,remaining binding,77%
C[C@H]1CC[C@H](n2c3cnccc3c3cnc(Nc4ccc5c(n4)CCN(C(=O)CO)C5)nc32)CC1,"binding, competition with immobilised ligand",1 µM,remaining binding,100%
CC#CC(=O)N1CCC[C@H]1c1nc(-c2ccc(C(=O)Nc3ccccn3)cc2)c2c(N)nccn12,"enzyme activity, inhibitor",1 µM,inhibition,19%
C#Cc1cnc(Nc2ccnc(CO)c2)nc1Nc1ccccc1S(C)(=O)=NC#N (centres unmarked),cell-free assay,1 µM,remaining signal,86%
CCCCC(=O)Nc1ccc(-c2ccc3ncn(CCC)c(=O)c3c2)cn1,"binding, competition with immobilised ligand",0.5 µM,remaining binding,76%
CO[C@@H]1[C@H](N(C)C(=O)c2ccccc2)C[C@H]2O[C@]1(C)n1c3ccccc3c3c4c(c5c6ccccc6n2c5c31)C(=O)NC4,"enzyme activity, inhibitor",1 µM,inhibition,4%
Cc1ccc(NC(=O)c2ccnc(C(F)(F)F)c2)cc1-c1cc(OCCO)nc(N2CCOCC2)c1,"binding, competition with immobilised ligand",1 µM,remaining binding,90%
